Results on 3 molecules are retold here after PubChem BioAssay AID588768 (The Scripps Research Institute Molecular Screening Center, 2011).

The term CC50 denotes the concentration giving 50% cytotoxicity.

The source made the active and inactive calls.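 The calls were made as follows: active = cytotoxic, with CC50, the dose killing half the cells, at or below 5 µM in either medium; inactive = CC50 above 5 µM in every panel.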

The assay can be described thus: HEK293T cell viability reduction – WST-1 absorbance, serum-free and serum media, powder, cytotoxicity control for pPAFAH inhibitor project, dose response (AID 588768). Put shortly:
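Test system: 293T HEK cells | Medium: DMEM with or without 10% FCS | Timing: 48 h exposure at 37 °C | Repeats: Five replicates per concentration | Read-out: CC50 from three-parameter sigmoidal fit of percent cell viability | Measured by: WST-1 colorimetric absorbance | Compound dosing: 7-point 1:5 series up to 50 µM | Control set: no-compound cells high, no-cell wells low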

`Cc1cc(N2CCN(C(=O)Oc3ccc(-c4ccccc4)cc3)CC2)c2ccccc2n1`: the CC50 is 12 µM (inactive) (with 10% FCS) and 1.8 µM (without serum).

`Cc1cc(N2CCN(C(=O)Oc3ccc(-c4ccccc4)cn3)CC2)c2ccccc2n1`: the CC50 (with 10% FCS) was 35 µM (inactive) and the CC50 (without serum) is 6.7 µM (inactive).

In the case of `Cc1cc(N2CCN(C(=O)Oc3ccc([N+](=O)[O-])cc3)CC2)c2ccccc2n1`, the CC50 (with 10% FCS) was 13 µM (inactive) and the CC50 (without serum) is 0.061 µM.
